Only a selection was taken, and hits are over-represented in it overall.
T cruzi HTS = intracellular Trypanosoma cruzi inhibition; 22,000 tested, 4.9% active; activity score (inhibition), % at 5.01 µM; intracellular Trypanosoma cruzi in host cells, plate reader; AID 651903; in the data active = activity score above about 55%;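 note: parasites and compound incubated about four days before reading; 0% = median of neutral control wells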
INS-1E ATP HTS = preserves ATP levels in cytokine-treated INS-1E cells; INS-1E cytokine-induced death, ATP luminescence, 48 h; normalised: neutral wells 0, positive control 100; protection from cytokine-induced ATP loss, % at 10 µM; 20,000 tested, 0.1% active; AID 488910;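 active = mean replicate protection from cytokine-induced ATP loss at least 50% and at least 75% of replicates each reaching 50%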
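Assay system – rat INS-1E insulinoma cell line · Quantity – 8000 cells per well · Buffer or medium – RPMI without phenol red, 5% FBS · Schedule – 48 h co-treatment, 10 min post-lysis read · Technique – luminescent ATP assay (CellTiter-Glo)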
A1 apoptosis 2 = blocks A1, raising caspase activity | MEF A1-2A-BIM cells, caspase-Glo luminescence, 3 h; percent of clofoctol response, DMSO zero | 24,000 tested, under 10 active | caspase activation, % (concentration not given with the values) | AID 2465; in the data active = caspase activation above about 5.9%
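Material: mouse embryonic fibroblasts co-expressing A1 and BIM (A1-2A-BIM), primed for A1 dependence / Quantity: 2500 cells/well / Buffer or medium: RPMI-1640 growth medium with 10% FBS / Doses: 50 nL compound per well, pinned / Schedule: 3 h compound exposure at 37 °C / Signal: Caspase-Glo luminescence (DEVD substrate) / Measure: Caspase-3/7 activation, seen as rise in luminescence signal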
Numbers without * were called inactive; ? = inconclusive; / = not tested or not shown.

SMILES	T cruzi HTS	INS-1E ATP HTS	A1 apoptosis 2
C[C@@H]1CN([C@H](C)CO)C(=O)Cc2cc(N(C)C)ccc2O[C@H]1CN(C)Cc1ccc2c(c1)OCO2	69*	-8	2
C[C@H]1CN([C@@H](C)CO)C(=O)c2cc(NS(=O)(=O)c3cccs3)ccc2O[C@@H]1CN(C)Cc1ccc(Cl)c(Cl)c1	57*	-9	/
C[C@H](CO)N1C[C@H](C)[C@@H](CN(C)Cc2ccncc2)Oc2c(NC(=O)CCCCCC(=O)Nc3ccccc3N)cccc2C1=O	8	-12	1
C[C@H]1CN([C@@H](C)CO)C(=O)Cc2cc(NS(=O)(=O)c3ccc(Cl)cc3)ccc2O[C@@H]1CN(C)Cc1ccccc1	69*	7	/
C[C@@H]1CN([C@H](C)CO)C(=O)Cc2cc(NS(=O)(=O)c3ccc(Cl)cc3)ccc2O[C@@H]1CN(C)Cc1ccc(Oc2ccccc2)cc1	61*	-27	/
O=C(Nc1ccccc1)C1=C[C@H](c2ccc3c(c2)Cc2ccccc2-3)C[C@H](OCc2ccc(CO)cc2)O1	/	/	-2
COc1ccc(CN(C)C[C@@H]2OCCCC[C@H](C)Oc3ccc(NC(=O)CCC(F)(F)F)cc3C(=O)N([C@@H](C)CO)C[C@H]2C)cc1	/	/	-1
C[C@@H]1CN([C@@H](C)CO)C(=O)c2cccc(NC(=O)Nc3ccc4c(c3)OCO4)c2O[C@H]1CN(C)Cc1ccc(Oc2ccccc2)cc1	70*	-49	-1
COc1ccc(S(=O)(=O)Nc2ccc3c(c2)CC(=O)N([C@@H](C)CO)C[C@H](C)[C@@H](CN(C)Cc2ccc(-c4ccccc4)cc2)O3)cc1	73*	-66	/
O=C(N/N=C/c1ccc2c(c1)CCO2)c1ccccc1O	-6	-30	-5
C[C@H](CO)N1C[C@H](C)[C@H](CN(C)Cc2ccc(C(F)(F)F)cc2)Oc2ccc(NC(=O)Nc3ccccc3)cc2CC1=O	26	-15	0
CN(C)CCCOc1ccc(/C=N/NC(=O)CCCCCC(=O)NO)cc1	/	/	1
C[C@@H]1CN([C@@H](C)CO)C(=O)c2cccc(NC(=O)CCCCCC(=O)Nc3ccccc3N)c2O[C@@H]1CN(C)Cc1ccc(Cl)c(Cl)c1	52	19	/
COc1ccc(NC(=O)N(C)C[C@@H]2Oc3ccc(NS(=O)(=O)c4c(C)noc4C)cc3CC(=O)N([C@@H](C)CO)C[C@@H]2C)cc1	-3	2	1
N#Cc1ccc(/C=N/NC(=O)CCCCC(=O)NO)cc1	5	-4	0
Cc1noc(C)c1S(=O)(=O)Nc1ccc2c(c1)CC(=O)N([C@@H](C)CO)C[C@@H](C)[C@H](CN(C)Cc1ccccc1)O2	/	/	-1
C[C@H](CO)N1C[C@H](C)[C@H](CN(C)Cc2ccc(C(=O)Nc3ccccc3N)cc2)Oc2c(NC(=O)NC3CCCCC3)cccc2C1=O	58*	-9	-1
O=C(CCCCCCC(=O)Nc1ccccc1O)N/N=C/c1ccc(O)c(F)c1	-8	0	-1
COC(=O)CCCCCCC(=O)N/N=C/C1=CCCCC1	0	-1	0
COC(=O)[C@H]1N=C(c2ccc(OCCCO)cc2)O[C@H]1c1ccccc1N=[N+]=[N-]	/	/	-8
Cc1ccc(S(=O)(=O)N(C)C[C@H]2Oc3ccc(NC(=O)Nc4cccc5ccccc45)cc3CC(=O)N([C@@H](C)CO)C[C@H]2C)cc1	67*	-5	2
C[C@H]1CN([C@@H](C)CO)C(=O)c2cc(NS(=O)(=O)c3cccs3)ccc2O[C@H]1CN(C)Cc1ccc(C(F)(F)F)cc1	39	/	0
C[C@@H]1CN([C@@H](C)CO)C(=O)Cc2cc(NC(=O)Nc3ccc(C(F)(F)F)cc3)ccc2O[C@@H]1CN(C)Cc1ccc(C(=O)O)cc1	-24	9	0
C[C@H]1CN([C@@H](C)CO)C(=O)CCCn2nncc2CO[C@@H]1CN(C)S(=O)(=O)c1ccc(Oc2ccccc2)cc1	73*	2	1
C[C@@H]1CN([C@@H](C)CO)C(=O)c2cccc(NC(=O)CCCCCC(=O)Nc3ccccc3N)c2O[C@H]1CN(C)Cc1ccc(Oc2ccccc2)cc1	84*	-3	0
SMILES	T cruzi HTS	INS-1E ATP HTS	A1 apoptosis 2
C[C@@H]1CN([C@@H](C)CO)C(=O)c2cccc(NC(=O)Nc3ccc(C(F)(F)F)cc3)c2O[C@H]1CN(C)Cc1ccc(C(=O)Nc2ccccc2N)cc1	?	-26	0
C[C@H](CO)N1C[C@H](C)[C@@H](CN(C)Cc2ccc(C(F)(F)F)cc2)Oc2ccc(NS(=O)(=O)c3ccc(F)cc3)cc2C1=O	61*	/	/
C[C@H]1CN([C@@H](C)CO)C(=O)c2cccc(NC(=O)CCCCCC(=O)Nc3ccccc3N)c2O[C@H]1CN(C)CC1CCCCC1	22	-11	2
C[C@@H]1CCCCO[C@@H](CN(C)Cc2ccc(C(F)(F)F)cc2)[C@@H](C)CN([C@H](C)CO)C(=O)c2cc(NS(=O)(=O)c3ccc(Cl)cc3)ccc2O1	63*	-24	/
C[C@@H]1CN([C@H](C)CO)C(=O)c2cccc(NC(=O)Nc3ccc(C(F)(F)F)cc3)c2O[C@@H]1CN(C)S(=O)(=O)c1ccc(Cl)cc1	63*	-108	0
COC(=O)C(CC#Cc1ccc2c(c1)[C@]1(C(=O)N2)[C@H](c2ccc(O)cc2)N2[C@H](c3ccccc3)[C@H](c3ccccc3)OC(=O)[C@H]2[C@@H]1C(=O)O)C(=O)OC	/	/	1
COc1ccc(C#Cc2cnc3c(c2)C(=O)N([C@H](C)CO)C[C@H](C)[C@H](CN(C)Cc2ccccc2)O3)cc1OC	15	/	0
C[C@@H]1CN([C@@H](C)CO)C(=O)c2cc(NC(=O)CCCCCC(=O)Nc3ccccc3N)ccc2O[C@@H]1CN(C)C(=O)Nc1ccc2c(c1)OCO2	-25	12	1
C[C@H]1CN([C@@H](C)CO)C(=O)Cc2cc(NC(=O)Nc3cccc4ccccc34)ccc2O[C@H]1CN(C)Cc1ccc(C(=O)Nc2ccccc2N)cc1	74*	-9	0
C[C@@H]1CN([C@H](C)CO)C(=O)c2cccc(NC(=O)c3ccc(-c4nccs4)cc3)c2O[C@H]1CN(C)Cc1ccc(-c2ccccc2)cc1	43	-3	/
COc1ccc(Br)c(/C=N/NC(=O)c2ccccn2)c1	-6	-7	-10
O=C(CCCCCCC(=O)Nc1ccccc1O)N/N=C/c1ccccn1	-2	6	0
O=C(N/N=C/c1cc(O)ccc1O)c1ccccc1O	18	-126	/
COc1ccc(S(=O)(=O)N(C)C[C@@H]2Oc3ncc(C#Cc4cccc(F)c4)cc3C(=O)N([C@H](C)CO)C[C@@H]2C)cc1	52	/	/
C[C@@H]1CN([C@H](C)CO)C(=O)c2cccc(NC(=O)c3cnccn3)c2O[C@H]1CN(C)Cc1ccc(C(F)(F)F)cc1	-3	-4	0
C[C@@H]1CN([C@H](C)CO)C(=O)Cc2cc(NC(=O)C3CC3)ccc2O[C@H]1CN(C)Cc1ccc(C(=O)Nc2ccccc2N)cc1	19	-2	/
O=C(CCCCCC(=O)NN=C1CCCC1)NO	/	/	0

Source: PubChem (Broad Institute)
